RBBP9 inh: human RBBP9 inhibitors, primary screen, biochemical, fluorescence polarization, FP-Rh probe, HTS; hit rate 0.2% among 220,000; inhibition, % at 7.94 µM; Serine hydrolase RBBP9 (Homo sapiens), O75884; recombinant RBBP9;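 active = inhibition above the campaign mean of all tested compounds plus 3 SD, cut at about 14% in these data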;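 note: plate controls were DMSO wells with RBBP9 for no effect and wells lacking RBBP9 protein for full effect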
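system = RBBP9 protein | input = RBBP9 at 2.5 µM in dispensed solution, before mixing | measured by = fluorescence polarization (mP), excitation 525 nm, emission 598 nm | incubation = enzyme-compound preincubation 30 min, then probe labeling 45 min, 25 °C | buffer or medium = Tris-NaCl-Pluronic buffer, pH 8.0 | compound = single dose 7.94 µM | also added = FP-Rh probe, 375 nM dispensing solution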
PAD4 FP inh: human PAD4 inhibitors, primary screen, biochemical, fluorescence polarization, 1536-well format; inhibition, % at 6.36 µM; Protein-arginine deiminase type-4 (Homo sapiens), Q9UM07; hit rate 0.41% among 330,000; recombinant PAD4, RCA probe fluorescence polarization;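 active = percent inhibition above a cutoff equal to the mean of all tested compounds plus 3 SD, cut at about 15% in these data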;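 note: 0% = PAD4 with RCA probe and DMSO and 100% = probe without PAD4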
SIAE primary: human SIAE inhibitors, primary screen, biochemical, fluorescence polarization, FP-Rh probe, 1536-well HTS | Sialate O-acetylesterase (Homo sapiens), Q9HAT2 | SIAE FP-Rh probe binding | inhibition, % at 9.66 µM | hit rate 0.69% among 370,000 | AID 1053197, 2014;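 active = inhibition above a cutoff: mean of compounds within the control limits plus 3 SD of those, cut at about 17% in these data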;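 note: 0% = plate median of compound wells and 100% = probe without SIAE protein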
Target sequence (Q9HAT2 whole entry, looked up): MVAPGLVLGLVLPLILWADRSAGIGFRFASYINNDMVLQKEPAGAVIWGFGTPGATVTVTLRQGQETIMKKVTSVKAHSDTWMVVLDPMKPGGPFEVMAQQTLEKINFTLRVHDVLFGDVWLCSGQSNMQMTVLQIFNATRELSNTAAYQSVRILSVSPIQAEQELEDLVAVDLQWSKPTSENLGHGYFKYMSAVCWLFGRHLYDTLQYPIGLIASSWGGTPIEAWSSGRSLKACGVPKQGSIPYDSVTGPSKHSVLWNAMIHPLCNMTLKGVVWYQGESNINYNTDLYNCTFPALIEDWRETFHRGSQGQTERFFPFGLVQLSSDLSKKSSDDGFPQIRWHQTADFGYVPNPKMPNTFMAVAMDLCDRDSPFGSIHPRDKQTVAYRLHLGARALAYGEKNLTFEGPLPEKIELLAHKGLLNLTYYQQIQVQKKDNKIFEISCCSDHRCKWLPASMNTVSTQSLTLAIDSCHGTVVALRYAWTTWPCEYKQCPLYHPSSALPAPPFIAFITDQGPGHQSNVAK
PRMT1 FP inh: PRMT1 methyltransferase inhibitors, primary screen, biochemical, fluorescence polarization; Protein arginine N-methyltransferase 1 (Homo sapiens), Q99873; recombinant PRMT1, activity-based probe fluorescence polarization; inhibition, % at 2.79 µM; hit rate 1.3% among 370,000; AID 652257, 2013;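 active = inhibition above about 21% made by adding two undisclosed values, limit read from the data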
GSTO1 inh: inhibitors of recombinant GSTO1, primary screen, counter-screen for RBBP9 inhibitor project, biochemical, fluorescence polarization; activity-based probe fluorescence polarization; inhibition, % at 5.96 µM; hit rate 1.1% among 300,000;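 active = inhibition above the campaign mean inhibition plus 3 SD, cut at about 35% in these data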;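 note: 0% = GSTO1-1 with DMSO and 100% = wells lacking GSTO1-1 enzyme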
An asterisk follows results filed as active; . = no result given. Hits are enriched below; roughly 2.7% of the tested compounds scored in any of these assays.

SMILES	RBBP9 inh	PAD4 FP inh	SIAE primary	PRMT1 FP inh	GSTO1 inh
O=C(O)c1ccc(/C=N\Nc2ccc(S(=O)(=O)N3CCOCC3)cc2[N+](=O)[O-])cc1	-9	3	-5	5	6
CON(C)S(=O)(=O)c1cccc(C(=O)NC2CCSc3ccccc32)c1 (centres undefined)	.	-2	2	0	-6
CC(C)(C)C(=O)COC(=O)c1c2c(nc3ccccc13)CCC2	-3	1	-4	-3	1
Cc1csc(N=Cc2ccc([N+](=O)[O-])o2)n1	.	.	16	23*	.
O=c1[nH]c2ccccc2c(O)c1O	16*	-21	4	75*	24
Cc1ccc(-c2[nH]nc3c2C(c2ccoc2)C(C#N)=C(N)O3)cc1C (centres undefined)	-6	-15	.	.	44*
Cc1csc(NC(=O)c2cc(-c3ccco3)nc3ccccc23)n1	-10	-4	5	24*	10
Cc1ccc(CN2CCN(/N=C/c3ccc(O)c(O)c3)CC2)cc1	.	7	10	1	36*
CCn1c2ccccc2c2cc(C=Nn3c(-c4ccccc4C)n[nH]c3=S)ccc21	.	.	-14	23*	.
CCN(CC(=O)Nc1ccc2c(c1)OCCO2)C(=O)CSCC(=O)Nc1ccc(C)cc1	.	-5	-3	0	8
CC(=O)Nc1sc(NC(=O)c2ccc(C)cc2)nc1-c1cccs1	-11	0	4	-6	2
CCOC(=O)N1CCN(CCC(=O)c2ccc(OC)cc2)CC1	-4	-4	-6	21*	0
O=S(=O)(c1ccc(Br)cc1Cl)N1CCN(CCO)CC1	-6	-1	5	-2	6
Clc1ccc2c(N/N=C/c3ccccc3Br)ccnc2c1	-8	-4	1	3	2
CCCc1cc(=O)[nH]c(SCC(=O)c2ccc(S(=O)(=O)N3CCCC3)cc2)n1	-7	-1	-5	22*	37*
O=C(CCCCl)Nc1c2c(nn1-c1ccccc1)CSC2	.	3	2	23*	5
C=C(C)c1cccc(C(C)(C)NC(=O)Nc2ccc(OC)cc2)c1	-6	0	2	3	7
CC[C@H](C)[C@H](NC(=O)c1ccc(Cl)cc1)C(=O)OCC(=O)c1c(N)n(C)c(=O)n(C)c1=O	.	0	-5	-3	.
O=C(OCCCOC(=O)c1ccc(O)cc1)c1ccc(O)cc1	.	.	-2	6	.
COc1ccc(N2CCN(C(=O)c3ccccc3N(C)S(=O)(=O)c3ccc(C)cc3)CC2)cc1	.	.	0	2	.
O=C(NCc1ccco1)[C@@H]1CSC2c3ccccc3C(=O)N21 (some centres undefined)	-8	-5	-3	21*	-6
O=C(O)CC(C(=O)O)N1C(=O)/C(=C/C=C/c2ccco2)SC1=S (centres undefined)	-5	-4	-8	54*	37*
CCOc1ccccc1NC(=S)/C(=C(\[O-])c1ccc2c(c1)OCCO2)[n+]1ccc(CC)cc1	-8	0	4	7	7
Cn1cnnc1SCC(=O)Nc1ccc(S(=O)(=O)N2CCCC2)cc1	3	0	-2	-2	-1
COc1ccc(CCC(=O)Nc2ccc3c(c2)OCO3)cc1OC	.	-4	0	-3	35*
SMILES	RBBP9 inh	PAD4 FP inh	SIAE primary	PRMT1 FP inh	GSTO1 inh
Cn1c(=NC(=O)c2ccco2)sc2ccccc21	1	1	6	3	36*
COc1ccc(NC(=S)NNC(=O)COc2ccc(Cl)cc2Cl)cc1	-2	4	10	24*	3
CCC(C)NCCOCCOc1ccc(Cl)c2ccccc12 (centres undefined)	3	-2	3	1	16
Cc1sc(NC(=O)c2ccccc2)c(C(=O)NC(C)C)c1C	6	-1	2	-1	2
Oc1ccccc1-c1cc(-c2ccco2)[nH]n1	-4	-11	-28	23*	3
O=C(CCl)N1c2ccccc2OCC1c1ccccc1 (centres undefined)	-7	2	4	-3	64*
CCOc1cc(/C=C2\C(=O)N(c3ccc(C(N)=O)cc3)N=C2C)ccc1OC(=O)c1cccs1	-4	27*	.	.	73*
COc1ccc(/C=N/NC(=O)CNC(=O)/C=C/c2ccco2)cc1OC	.	1	2	1	6
O=C1c2ccccc2C(=O)c2c(Nc3ccc(CCO)cc3)ccc(O)c21	6	5	12	-1	39*
O=C(N/N=C/c1cccc(O)c1)c1cc(-c2ccccc2)nc2ccccc12	.	3	-34	-1	-12
CCOC(=O)c1cccc(NC(=S)NC(=O)c2cccnc2)c1	.	3	-6	22*	4
O=C(CN1C(=O)S/C(=C\c2ccccc2F)C1=O)Nc1ccccc1O	.	4	-8	22*	-5
CC1CCN(C2=C(NS(=O)(=O)c3ccccc3)C(=O)c3ccccc3C2=O)CC1	-10	-6	8	-9	35*
Nc1nc(CN2CCN(c3cccc(Cl)c3)CC2)nc(N2CCCc3ccccc32)n1	-2	0	9	1	0
CCOC(=O)NC1(Nc2ccc(C)cc2)Oc2ccccc2O1	-3	-3	9	37*	82*
CCCSc1nnc(CSc2nc3nc(C)cc(C)n3n2)o1	-6	2	-11	-1	4
Cn1c(C(=O)N2CCCC(C(=O)NCCN3CCOCC3)C2)cc2sccc21 (centres undefined)	-7	-2	4	2	10
CC(=O)c1ccc(NC(=O)N2CCN(c3cccc(Cl)c3)CC2)cc1	2	0	-7	2	1
COc1ccc(C=CC(=O)c2ccc([N+](=O)[O-])cc2)cc1	.	.	0	0	.
Cc1ccc(C)c(NC(=O)Cc2nc(CCl)cs2)c1	2	0	-2	3	95*
Cc1nc(NC(=O)CSc2nnc(C3CC3)n2C)sc1C(=O)N(C)C	.	-5	3	0	-5
O=C(Nc1ccc(Cl)cc1)Nc1ccc2c(c1)N1CCN=C1S2	-7	6	19*	16	-3
N#Cc1ccccc1COC(=O)c1cccnc1N	-4	0	-6	1	3
O=C(Nc1cccc(S(=O)(=O)NC2=NCCC2)c1)c1cc(-c2ccco2)nc2ccccc12	-8	-6	6	14	60*
COc1ccccc1N1CCN(C(=O)Cn2cnc3c2c(=O)n(C)c(=O)n3C)CC1	-2	1	-3	3	10
O=C(CCS(=O)(=O)c1ccc(Br)s1)N1CCc2ccccc21	-1	-4	0	-3	36*
Cc1sc(NC(=O)c2cccs2)c(C(N)=O)c1C	2	0	-2	6	0
Nn1c(C2COc3ccccc3O2)n[nH]c1=S (centres undefined)	1	-5	4	2	35*
CCOC(=O)c1c(C)[nH]c(/C(C)=N/O)c1C	-5	4	-5	1	-7
